Data on 4 molecules can be found in ChEMBL document CHEMBL1139481, “Synthesis and biological activity of anticancer ether lipids that are specifically released by phospholipase A2 in tumor tissue” (J Med Chem, 2005).

Holding throughout (assay type): functional, cell-based
The test system of one assay is Caco-2. The assay can be described thus: Cytotoxicity against human Caco-2 cells after 72 hrs by MTT assay. Particulars: Caco-2, 72 h. The gist of the method: (§1)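 Cells (Caco-2 in Dulbecco's modified Eagle medium; HT-29 in McCoy's 5A; both with 10% FCS and 2 mM L-glutamine; KATO III in RPMI 1640 with 10% heat-inactivated FCS, 2 mM L-glutamine, 1 mM pyruvate, 5% CO2, 37 °C) plated at 1 × 10^4/well 24 h before adding AELs in PBS with 5-30% ethanol. After 72 h, MTT read-out. IC50 is 50% reduction in cell number; mean ± SD, n = 3-9.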
On the technique in general: Formazan colour is commonly taken as a measure of viable cells.

Another assay concerns HT-29. As to the kind of experiment: Cytotoxicity against human HT29 cells after 72 hrs by MTT assay. Particulars: HT-29, 72 h. The gist of the method: as §1
In assay [1] the test system is MDA-MB-435. As to the kind of experiment: Inhibition of Akt phosphorylation in MDA-MB-435 cells after 2 hrs. Particulars: Homo sapiens, MDA-MB-435, 2 h. In a few lines: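 MDA-MB-435 cells at 70% confluency, serum-starved 18 h, then given compound for 2 h and stimulated with insulin 10 µg/mL for 30 min. Lysates taken in Laemmli buffer after an ice-cold PBS wash. Western blot probed for Ser473 phospho-Akt, with total Akt as loading control. Controls: no insulin, and wortmannin 2 µM for 2 h before insulin.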

Assay [2] relates to MDA-MB-435. The assay can be described thus: Cytotoxicity against human MDA-MB-435 cells after 3 days in serum free conditions by MTT assay. Particulars: MDA-MB-435, 72 h. The gist of the method: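 MDA-MB-435 cells grown in Dulbecco's modified Eagle medium with 10% FCS and 2 mM L-glutamine, then plated at 1 × 10^4/well 24 h before treatment. Lipids in PBS with 5-30% ethanol were added, and cells were incubated 3 days without serum to match the Akt study conditions. MTT read-out was expressed as percentage reduction in incorporated MTT, run in triplicate.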

The nature of assay [3]: Cytotoxicity against human KATO3 cells after 72 hrs by MTT assay. Particulars: KATO3, 72 h. The gist of the method: as §1

For `CCCCCCCCCCCCCCCCOC[C@@H](O)COP(=O)(O)OC[C@@H](O)CO`, the IC50 (usually the concentration that gives 50% inhibition) worked out at 75 µM in the assay on Caco-2; 20 µM in the assay on HT-29; 24 µM in the assay with MDA-MB-435 [1]; 47 µM in the assay on MDA-MB-435 [2]; 49 µM in assay [3].
Take `CCCCCCCCCCCCCCCCOC[C@@H](O)COP(=O)(O)OC[C@H](O)CO`: the IC50 in the assay with HT-29 turned out to be 105 µM; in the assay with MDA-MB-435 [1], 24 µM; in the assay on MDA-MB-435 [2], 73 µM.
For the molecule `CCCCCCCCCCCCCCCCCCOCC(COP(=O)([O-])OCC[N+](C)(C)C)OC` (configuration not stated) [EDELFOSINE], the IC50 was 3 µM in the assay with MDA-MB-435 [1] and 12 µM in the assay with MDA-MB-435 [2].
Turning to `CCCCCCCCCCCCCCCCOP(=O)([O-])OCC[N+](C)(C)C` [MILTEFOSINE], the IC50 in the assay with MDA-MB-435 [1] came to 5 µM; in the assay on MDA-MB-435 [2], 23 µM.
